≈ marks a conversion by molar mass, not a printed value.
Legend:
[1] = Antifungal activity against fluconazole/itraconazole/voriconazole-resistant Candida albicans ATCC 64124; assay type: functional
Listeria monocytogenes = assay: Antibacterial activity against Listeria monocytogenes ATCC 19115; assay type: functional
Pseudomonas aeruginosa = assay: Antibacterial activity against Pseudomonas aeruginosa ATCC 27853; assay type: functional
Enterococcus = assay: Antibacterial activity against vancomycin-resistant Enterococcus; assay type: functional
In short: (§1)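 Values were set in μM and converted to μg/mL for presentation. Amikacin, ampicillin and ofloxacin served as positive controls.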

Acinetobacter baumannii = assay: Antibacterial activity against Acinetobacter baumannii ATCC 19606; assay type: functional
Escherichia coli = assay: Antibacterial activity against Escherichia coli MC1061; assay type: functional; in short: as §1
[2] = Antifungal activity against fluconazole/itraconazole/voriconazole-susceptible Candida albicans ATCC 2876; assay type: functional
[3] = Antifungal activity against fluconazole/itraconazole/voriconazole-resistant Candida albicans ATCC 1237; assay type: functional
[4] = Antifungal activity against fluconazole/itraconazole/voriconazole-resistant Candida albicans ATCC 90819; assay type: functional
[5] = Antifungal activity against fluconazole/itraconazole/voriconazole-resistant Candida albicans ATCC 10231; assay type: functional
Klebsiella pneumoniae = assay: Antibacterial activity against Klebsiella pneumoniae ATCC 27736; assay type: functional
[6] = system: Mycolicibacterium smegmatis; assay: Antimycobacterial activity against Mycobacterium smegmatis MC2 155; assay type: functional; conditions: str. MC2 155; in short: as §1
Candida albicans = assay: Antifungal activity against Candida albicans ATCC 1003; assay type: functional
Staphylococcus aureus = assay: Antibacterial activity against methicillin-resistant Staphylococcus aureus; assay type: functional; in short: as §1
Enterobacter cloacae = assay: Antibacterial activity against Enterobacter cloacae ATCC 13047; assay type: functional; conditions: subsp. cloacae ATCC 13047
[7] = Antifungal activity against fluconazole/itraconazole/voriconazole-susceptible Candida albicans ATCC 2310; assay type: functional
[8] = Antibacterial activity against Salmonella enterica ATCC 14028; assay type: functional
Bacillus subtilis = assay: Antibacterial activity against Bacillus subtilis 168; assay type: functional; conditions: subsp. subtilis str. 168
[9] = Cytotoxicity against human BEAS2B cells assessed as reduction in cell survival; assay type: toxicity, cell-based; conditions: beas-2b
[10] = Cytotoxicity against human A549 cells assessed as reduction in cell survival; assay type: toxicity, cell-based

| Compound | MIC [1] | MIC (Listeria monocytogenes) | MIC (Pseudomonas aeruginosa) | MIC (Enterococcus) | MIC (Acinetobacter baumannii) | MIC (Escherichia coli) | MIC [2] | MIC [3] | MIC [4] | MIC [5] | MIC (Klebsiella pneumoniae) | MIC [6] | MIC (Candida albicans) | MIC (Staphylococcus aureus) | MIC (Enterobacter cloacae) | MIC [7] | MIC [8] | MIC (Bacillus subtilis) | IC50 [9] | IC50 [10] |
| --- | --- | --- | --- | --- | --- | --- | --- | --- | --- | --- | --- | --- | --- | --- | --- | --- | --- | --- | --- | --- |
| C/C(=N\NC(=N)N)c1ccc(-c2ccc(/C(C)=N/Nc3ccccc3Cl)cc2)cc1 | 68.7 µM (≈ 28.8 µg/mL) | 62.5 to 125 µM (≈ 26.2 to 52.4 µg/mL) | 500 µM (≈ 209 µg/mL) | 3.9 µM (≈ 1.63 µg/mL) | 62.5 µM (≈ 26.2 µg/mL) | 500 µM (≈ 209 µg/mL) | 34.3 µM (≈ 14.4 µg/mL) | 34.3 µM (≈ 14.4 µg/mL) | 34.3 µM (≈ 14.4 µg/mL) | 34.3 µM (≈ 14.4 µg/mL) | 62.5 to 125 µM (≈ 26.2 to 52.4 µg/mL) | 500 µM (≈ 209 µg/mL) | 34.3 µM (≈ 14.4 µg/mL) | 125 µM (≈ 52.4 µg/mL) | 500 µM (≈ 209 µg/mL) | 34.3 µM (≈ 14.4 µg/mL) | 62.5 to 125 µM (≈ 26.2 to 52.4 µg/mL) | 62.5 to 125 µM (≈ 26.2 to 52.4 µg/mL) |  |  |
| Cl.N=C(N)N/N=C/c1ccc(-c2ccc(/C=N/Nc3ccccc3Br)cc2)cc1 | 8.3 µM | 2 µM | > 500 µM | 2 µM | > 500 µM | > 500 µM | 8.3 µM | 8.3 µM | 8.3 µM | 4.1 µM | > 500 µM | 3.9 µM | 4.1 µM | 2 µM | > 500 µM | 8.3 µM | > 500 µM | > 500 µM | 3.4 µg/mL | 6.7 µg/mL |
| CC1COc2c(N3CCN(C)CC3)c(F)cc3c(=O)c(C(=O)O)cn1c23 (stereo not given) [OFLOXACIN] |  | 1 µM (≈ 0.361 µg/mL) | 3.9 µM (≈ 1.41 µg/mL) | 7.8 µM (≈ 2.82 µg/mL) | ≤ 0.5 µM | 3.9 to 7.8 µM (≈ 1.41 to 2.82 µg/mL) |  |  |  |  | 15.6 to 31.3 µM (≈ 5.64 to 11.3 µg/mL) | 15.6 µM (≈ 5.64 µg/mL) |  | 1 µM (≈ 0.361 µg/mL) | ≤ 0.5 µM |  | 15.6 to 31.3 µM (≈ 5.64 to 11.3 µg/mL) | ≤ 0.5 µM |  |  |
| CC1(C)S[C@@H]2[C@H](NC(=O)[C@H](N)c3ccccc3)C(=O)N2[C@H]1C(=O)O [AMPICILLIN] |  | 250 µM (≈ 87.4 µg/mL) | > 250 µM | 250 µM (≈ 87.4 µg/mL) | > 250 µM | > 250 µM |  |  |  |  | > 250 µM | > 250 µM |  | 250 µM (≈ 87.4 µg/mL) | > 250 µM |  | 250 µM (≈ 87.4 µg/mL) | > 250 µM |  |  |
| C/C(=N\NC(=N)N)c1ccc(Oc2ccc(/C(C)=N/NC(=N)N)cc2)cc1.Cl.Cl | 17.8 µM | 62.5 µM | 62.5 µM | 3.9 µM | 62.5 µM | 125 µM | 8.9 µM | 17.8 µM | 17.8 µM | 17.8 µM | 62.5 µM | 125 to 250 µM | 17.8 µM | 125 µM | 250 µM | 17.8 µM | 125 µM | 125 µM | 2.9 µg/mL | 3.9 µg/mL |
| NCC[C@H](O)C(=O)N[C@@H]1C[C@H](N)[C@@H](O[C@H]2O[C@H](CN)[C@@H](O)[C@H](O)[C@H]2O)[C@H](O)[C@H]1O[C@H]1O[C@H](CO)[C@@H](O)[C@H](N)[C@H]1O [AMIKACIN] |  | 3.9 µM (≈ 2.28 µg/mL) | 62.5 µM (≈ 36.6 µg/mL) | 125 µM (≈ 73.2 µg/mL) | 31.3 µM (≈ 18.3 µg/mL) | 31.3 µM (≈ 18.3 µg/mL) |  |  |  |  | 31.3 µM (≈ 18.3 µg/mL) | 15.6 µM (≈ 9.14 µg/mL) |  | 31.3 µM (≈ 18.3 µg/mL) | 62.5 µM (≈ 36.6 µg/mL) |  | 3.9 to 7.8 µM (≈ 2.28 to 4.57 µg/mL) | 3.9 to 15.6 µM (≈ 2.28 to 9.14 µg/mL) |  |  |
| C/C(=N\NC(=N)N)c1ccc(-c2ccc(/C(C)=N/NC(=N)N)cc2)cc1.Cl.Cl | 4.7 µM | > 500 µM | 2 µM | > 500 µM | > 500 µM | 62.5 µM | 4.7 µM | > 73.9 µM | 9.2 µM | 4.7 to 9.2 µM | 15.6 µM | > 500 µM | 18.4 µM | > 500 µM | 125 µM | 9.2 µM | > 500 µM | > 500 µM | 1.7 µg/mL | 6.3 µg/mL |
| C/C(=N\NC(=N)N)c1ccc(/C(C)=N/NC(=N)N)cc1 | 90.1 µM (≈ 24.7 µg/mL) | 250 µM (≈ 68.6 µg/mL) | 250 µM (≈ 68.6 µg/mL) | 125 µM (≈ 34.3 µg/mL) | 500 µM (≈ 137 µg/mL) | > 500 µM | > 90.1 µM | > 90.1 µM | > 90.1 µM | > 90.1 µM | 500 µM (≈ 137 µg/mL) | > 500 µM | > 90.1 µM | > 500 µM | > 500 µM | > 90.1 µM | 250 to 500 µM (≈ 68.6 to 137 µg/mL) | 250 µM (≈ 68.6 µg/mL) |  |  |
| Cl.Cl.N=C(N)N/N=C/c1ccc(-c2cccc(/C=N/NC(=N)N)c2)cc1 | 9.9 µM | 1 µM | > 500 µM | 3.9 µM | > 500 µM | > 500 µM | 9.9 µM | 9.9 µM | 9.9 µM | 9.9 µM | > 500 µM | 1 µM | 9.9 µM | 3.9 µM | > 500 µM | 9.9 µM | > 500 µM | > 500 µM | 5.7 µg/mL | 13.9 µg/mL |
| Cl.N#Cc1ccc(N/N=C/c2ccc(-c3ccc(/C=N/NC(=N)N)cc3)cc2)cc1 | 74.9 µM | 7.8 µM | 31.3 to 62.5 µM | 2 to 3.9 µM | 15.6 to 31.3 µM | 62.5 to 125 µM | 37.3 µM | 37.3 µM | 37.3 µM | 37.3 µM | 15.6 to 31.3 µM | 15.6 to 31.3 µM | 18.7 µM | 15.6 µM | 500 µM | 37.3 µM | 15.6 µM | 31.3 µM | 1.9 µg/mL | 4.2 µg/mL |
| Cl.Cl.N=C(N)N/N=C/c1ccc(-c2ccc(/C=N/NC(=N)N)cc2)cc1 | > 79.2 µM | 1 µM | > 500 µM | 2 µM | > 500 µM | > 500 µM | 19.7 µM | 39.5 µM | > 79.2 µM | 39.5 µM | > 500 µM | > 500 µM | 19.7 µM | 3.9 µM | > 500 µM | > 79.2 µM | > 500 µM | > 500 µM | 3 µg/mL | 6.6 µg/mL |
| C/C(=N\NC(=N)N)c1cccc(/C(C)=N/NC(=N)N)c1.Cl.Cl | > 90.1 µM | 250 µM | 500 µM | 125 µM | > 500 µM | > 500 µM | 22.5 µM | 90.1 µM | > 90.1 µM | > 90.1 µM | > 500 µM | 15.6 µM | > 90.1 µM | > 500 µM | > 500 µM | 90.1 µM | 62.5 to 250 µM | 250 µM | 33 µg/mL | 31.2 µg/mL |
| Cl.N=C(N)N/N=C/c1ccc(-c2ccc(/C=N/Nc3ccc(Cl)cc3)cc2)cc1 | 36.5 µM | 3.9 µM | > 500 µM | 3.9 µM | > 500 µM | > 500 µM | 18.3 µM | 36.5 µM | 18.3 µM | 18.3 µM | > 500 µM | 3.9 µM | 9.1 µM | 7.8 µM | > 500 µM | 9.1 µM | > 500 µM | > 500 µM | 6 µg/mL | 4.9 µg/mL |
| N=C(N)N/N=C/c1ccc(-c2ccc(/C=N/Nc3ccc(Cl)cc3Cl)cc2)cc1 | 67.8 µM (≈ 28.8 µg/mL) | 7.8 µM (≈ 3.32 µg/mL) | > 500 µM | 7.8 µM (≈ 3.32 µg/mL) | > 500 µM | > 500 µM | 33.8 µM (≈ 14.4 µg/mL) | 33.8 µM (≈ 14.4 µg/mL) | 67.8 µM (≈ 28.8 µg/mL) | 16.8 µM (≈ 7.15 µg/mL) | > 500 µM | 3.9 µM (≈ 1.66 µg/mL) | 16.8 µM (≈ 7.15 µg/mL) | 7.8 µM (≈ 3.32 µg/mL) | > 500 µM | 16.8 µM (≈ 7.15 µg/mL) | > 500 µM | > 500 µM |  |  |
| C[C@@H]1[C@H](O)[C@@H](C)/C=C/C=C/C=C/C=C/C=C/C=C/C=C/[C@H](O[C@@H]2O[C@H](C)[C@@H](O)[C@H](N)[C@@H]2O)C[C@@H]2O[C@](O)(C[C@@H](O)C[C@@H](O)[C@H](O)CC[C@@H](O)C[C@@H](O)CC(=O)O[C@H]1C)C[C@H](O)[C@H]2C(=O)O [AMPHOTERICIN B] | 2.1 to 4.2 µM (≈ 1.94 to 3.88 µg/mL) |  |  |  |  |  |  |  |  |  |  |  |  |  |  |  |  |  | 17.7 µg/mL (≈ 19.2 µM) | 18.2 µg/mL (≈ 19.7 µM) |
| C/C(=N\NC(=N)N)c1ccc(Cc2ccc(/C(C)=N/NC(=N)N)cc2)cc1.Cl.Cl | 17.8 µM | 3.9 µM | > 500 µM | 2 µM | > 500 µM | > 500 µM | 8.9 µM | 17.8 µM | 17.8 µM | 17.8 µM | > 500 µM | 2 µM | 17.8 µM | 3.9 µM | > 500 µM | 17.8 µM | > 500 µM | > 500 µM | 2.9 µg/mL | 4.3 µg/mL |
| Cl.N=C(N)N/N=C/c1ccc(-c2ccc(/C=N/Nc3ccc(F)cc3F)cc2)cc1 | 9.1 µM | 2 to 3.9 µM | > 500 µM | 3.9 µM | > 500 µM | > 500 µM | 9.1 µM | 9.1 µM | 18.2 µM | 2.3 µM | > 500 µM | 2 to 3.9 µM | 4.5 µM | 3.9 µM | > 500 µM | 9.1 µM | > 500 µM | > 500 µM | 5.8 µg/mL | 4.8 µg/mL |
